ChEMBL document CHEMBL1944509, “Methyl-monofluorination of ibuprofen selectively increases its inhibitory activity toward cyclooxygenase-1 leading to enhanced analgesic activity and reduced gastric damage in vivo” (Bioorg Med Chem Lett, 2011)
pIC50: −log10 of the molar value.

Key:
[1] = Drug level in ICR mouse brain at 10 mg/kg, po after 6 hrs by HPLC/MS/MS analysis; assay type: ADME, organism-based; design: dose 10 mg/kg, route oral; conditions: read-out: Drug uptake
Nucleic Acid [2] = assay: Ratio of drug level in brain to plasma in ICR mouse at 10 mg/kg, po after 0.5 hrs by HPLC/MS/MS analysis; assay type: ADME, organism-based; design: dose 10 mg/kg, route oral
Nucleic Acid [3] = assay: Ratio of drug level in brain to plasma in ICR mouse at 5 mg/kg, iv after 6 hrs by HPLC/MS/MS analysis; assay type: ADME, organism-based; design: dose 5 mg/kg, route intravenous
[4] = Plasma concentration in ICR mouse at 10 mg/kg, po after 8 hrs by HPLC/MS/MS analysis; assay type: ADME, organism-based; design: dose 10 mg/kg, route oral
[5] = Drug level in ICR mouse brain at 5 mg/kg, iv after 4 hrs by HPLC/MS/MS analysis; assay type: ADME, organism-based; design: dose 5 mg/kg, route intravenous; conditions: read-out: Drug uptake
Nucleic Acid [6] = assay: Ratio of drug level in brain to plasma in ICR mouse at 5 mg/kg, iv after 4 hrs by HPLC/MS/MS analysis; assay type: ADME, organism-based; design: dose 5 mg/kg, route intravenous
Rattus norvegicus [7] = assay: Gastrointestinal toxicity in Wistar rat assessed as ulcerogenic effect at 100 mg/kg, po measured after 17 hrs post treatment (Rvb =0.50 +/- 0.41); assay type: organism-based; design: dose 100 mg/kg, route oral; conditions: in vivo
Summary of the method: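 Wistar rats, 150–200 g, eight per group, fasted at least 8 h with water ad libitum. Drug is given orally as a 0.5% CMC suspension at 10 ml/kg; controls get 0.5% CMC. Food is returned after 30 min. At 17 h rats are killed with CO₂ and stomachs removed. Damage score is the summed lesion lengths in mm per rat; mean ± SEM.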

Mus musculus [8] = assay: Analgesic activity in Swiss albino mouse assessed as inhibition of acetic acid-induced writhing at 30 mg/kg, ig administered 1 hr before acetic acid challenge measured 10 mins post acetic acid challenge; assay type: functional; conditions: po, route intragastric
Summary of the method: (§1)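 Male Swiss albino mice (22–24 g), three groups, n = 8; drug suspended in 0.5% CMC given i.g. (0.3 ml/10 g) 1 h before i.p.-unspecified injection of 1% (v/v) acetic acid at 0.1 ml/10 g. Writhes counted for 10 min starting 10 min after acetic acid; activity as percent decrease in writhing versus vehicle control; mean ± SEM, ANOVA then t-test.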

Rattus norvegicus [9] = assay: Antiinflammatory activity in Wistar albino rat assessed as inhibition of carrageenan-induced paw edema at 30 mg/kg, ig administered 1 hr before carrageenan challenge measured after 4 hrs post carrageenan challenge by plethysmometer; assay type: functional; conditions: po, route intragastric
Summary of the method: (§2)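 Male Wistar rats (140–160 g), three groups of eight; drug as 0.5% CMC suspension i.g., controls given CMC only. 1 h later, 0.1 ml of 0.1% carrageenan in 0.9% NaCl injected sub-plantar into right hind paw. Paw volume read by plethysmometer hourly to 6 h and at 24 h; inhibition % = (Vc − Vt)/Vc × 100 from mean volume increases; mean ± SEM.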

Mus musculus [10] = assay: Analgesic activity in Swiss albino mouse assessed as inhibition of acetic acid-induced writhing at 33.6 mg/kg, ig administered 1 hr before acetic acid challenge measured 10 mins post acetic acid challenge; assay type: functional; conditions: po, route intragastric; summary of the method: as §1
[11] = Apparent half life in ICR mouse at 5 mg/kg, iv; assay type: ADME, organism-based; design: dose 5 mg/kg, route intravenous; conditions: in vivo, read-out: t1/2(app) (converted)
[12] = target: T1, Prostaglandin G/H synthase 2 (Homo sapiens, UniProt P35354); assay: Inhibition of COX2 in LPS-stimulated and PMA-treated human U937 cells assessed as PGE2 production after 15 mins by ELISA; assay type: cell-based, U-937
T1 sequence (P35354 whole entry): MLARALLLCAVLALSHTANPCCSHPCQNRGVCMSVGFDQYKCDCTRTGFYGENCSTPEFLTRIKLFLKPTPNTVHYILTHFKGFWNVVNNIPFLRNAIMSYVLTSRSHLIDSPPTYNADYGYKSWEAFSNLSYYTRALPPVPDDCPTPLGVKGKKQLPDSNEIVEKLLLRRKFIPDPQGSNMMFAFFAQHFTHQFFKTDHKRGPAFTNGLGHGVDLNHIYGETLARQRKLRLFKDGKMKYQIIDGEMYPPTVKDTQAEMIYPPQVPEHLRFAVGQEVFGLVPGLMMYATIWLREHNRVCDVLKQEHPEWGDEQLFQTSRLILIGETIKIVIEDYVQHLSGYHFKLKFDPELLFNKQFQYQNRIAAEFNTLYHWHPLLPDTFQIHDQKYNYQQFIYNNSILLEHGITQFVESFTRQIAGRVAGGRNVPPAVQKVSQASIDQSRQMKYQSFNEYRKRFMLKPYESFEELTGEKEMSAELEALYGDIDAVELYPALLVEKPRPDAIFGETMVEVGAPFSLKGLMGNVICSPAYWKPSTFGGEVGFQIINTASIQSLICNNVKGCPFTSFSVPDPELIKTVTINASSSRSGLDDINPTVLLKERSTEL

Nucleic Acid [13] = assay: Ratio of drug level in brain to plasma in ICR mouse at 10 mg/kg, po after 2 hrs by HPLC/MS/MS analysis; assay type: ADME, organism-based; design: dose 10 mg/kg, route oral
[14] = Apparent volume of distribution in ICR mouse at 5 mg/kg, iv; assay type: ADME, organism-based; design: dose 5 mg/kg, route intravenous; conditions: in vivo, read-out: Vz
Mus musculus [15] = assay: Ratio of drug level in brain to plasma in ICR mouse at 5 mg/kg, iv
Nucleic Acid [16] = assay: Ratio of drug level in brain to plasma in ICR mouse at 5 mg/kg, iv after 1 hr by HPLC/MS/MS analysis; assay type: ADME, organism-based; design: dose 5 mg/kg, route intravenous
[17] = target: T2, Prostaglandin G/H synthase 1 (Ovis aries, UniProt P05979); assay: Inhibition of ovine COX1 by EIA
T2 sequence (P05979 whole entry): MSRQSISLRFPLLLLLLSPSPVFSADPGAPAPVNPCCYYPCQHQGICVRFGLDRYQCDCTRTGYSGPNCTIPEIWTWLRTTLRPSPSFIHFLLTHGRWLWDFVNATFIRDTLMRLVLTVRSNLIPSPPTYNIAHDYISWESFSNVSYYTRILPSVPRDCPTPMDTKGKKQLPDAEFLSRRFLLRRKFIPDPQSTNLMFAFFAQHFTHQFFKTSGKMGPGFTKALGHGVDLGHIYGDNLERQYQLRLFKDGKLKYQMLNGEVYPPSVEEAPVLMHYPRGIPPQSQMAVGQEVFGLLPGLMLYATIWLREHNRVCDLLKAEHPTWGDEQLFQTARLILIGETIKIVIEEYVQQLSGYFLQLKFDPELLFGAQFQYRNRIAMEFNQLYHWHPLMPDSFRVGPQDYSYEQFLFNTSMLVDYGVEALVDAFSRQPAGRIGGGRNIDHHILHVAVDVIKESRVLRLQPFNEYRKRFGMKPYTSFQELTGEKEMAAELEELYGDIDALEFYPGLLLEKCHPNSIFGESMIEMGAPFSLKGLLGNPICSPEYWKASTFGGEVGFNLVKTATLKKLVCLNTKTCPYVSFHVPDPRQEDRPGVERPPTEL

Nucleic Acid [18] = assay: Ratio of drug level in brain to plasma in ICR mouse at 10 mg/kg, po after 4 hrs by HPLC/MS/MS analysis; assay type: ADME, organism-based; design: dose 10 mg/kg, route oral
Rattus norvegicus [19] = assay: Antiinflammatory activity in Wistar albino rat assessed as inhibition of carrageenan-induced paw edema at 33.6 mg/kg, ig administered 1 hr before carrageenan challenge measured after 4 hrs post carrageenan challenge by plethysmometer; assay type: functional; conditions: po, route intragastric; summary of the method: as §2
[20] = Clearance in ICR mouse at 5 mg/kg, iv; assay type: ADME, organism-based; design: dose 5 mg/kg, route intravenous; conditions: in vivo

SMILES	concentration at 6 h [1] [ng/g]	BPR (Nucleic Acid [2]) [mL/g]	BPR (Nucleic Acid [3]) [mL/g]	concentration at 8 h [4] [ng/mL]	concentration at 4 h [5] [ng/g]	BPR (Nucleic Acid [6]) [mL/g]	Activity (Rattus norvegicus [7])	inhibition in vivo at 30 mg/kg (Mus musculus [8]) [%]	inhibition in vivo at 30 mg/kg (Rattus norvegicus [9]) [%]	inhibition in vivo at 33.6 mg/kg (Mus musculus [10]) [%]	half-life [11] [min]	pIC50 [12]	BPR (Nucleic Acid [13]) [mL/g]	Vd [14] [L/kg]	BPR (Mus musculus [15]) [mL/g]	BPR (Nucleic Acid [16]) [mL/g]	pIC50 [17]	BPR (Nucleic Acid [18]) [mL/g]	inhibition in vivo at 33.6 mg/kg (Rattus norvegicus [19]) [%]	clearance [20] [mL/min/kg]
CC(C)Cc1ccc([C@H](C)C(=O)O)cc1 [DEXIBUPROFEN]	43.1	0.033	0.059	336	41.5	0.044	Toxic	68.7	29.5											
CC(C)Cc1ccc([C@H](CF)C(=O)O)cc1		0.035		42.4						50	52.8	6.28	0.03	0.27	0.031	0.041	6.30	0.032	41.3	3.5
